The text below walks through data of ChEMBL document CHEMBL1142719 (J Med Chem, 2005).

Experiment [1] concerns the target T1, Adenosine receptor A2a (Homo sapiens, UniProt P29274). The experiment can be described thus: Inhibition of [3H]-CGS- 21680 binding to human Adenosine A2A receptor expressed in CHO cells. It counts as cell-based.
The target in experiment [2] is T2, Adenosine receptor A2b (Homo sapiens) (UniProt P29275).
T2 sequence (whole entry): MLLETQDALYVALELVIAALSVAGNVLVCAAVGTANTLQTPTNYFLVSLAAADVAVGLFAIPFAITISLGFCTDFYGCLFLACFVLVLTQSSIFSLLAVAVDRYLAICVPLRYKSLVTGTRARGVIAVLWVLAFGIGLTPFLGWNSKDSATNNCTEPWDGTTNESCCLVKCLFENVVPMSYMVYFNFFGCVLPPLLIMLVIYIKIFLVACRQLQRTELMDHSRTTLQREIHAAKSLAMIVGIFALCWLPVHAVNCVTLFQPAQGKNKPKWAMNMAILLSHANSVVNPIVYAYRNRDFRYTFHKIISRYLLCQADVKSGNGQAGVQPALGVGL
The experiment is described as follows: Relative activation of human Adenosine A2B receptor at 10 uM treatment compared to 10 uM Cl-IB-MECA. The experiment is classed as functional.

Experiment [3] concerns the target T1, Adenosine receptor A2a. The experiment can be described thus: Displacement of [3H]-CGS- 21680 from human Adenosine A2A receptor expressed in CHO cells at 10 uM. It counts as cell-based. The essentials: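 Human A2A receptor stably expressed in adherent CHO cells. Competition binding used [3H]CGS 21680 as the radioligand.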
A general note: Displacement assays read how much labelled ligand stays bound in the presence of the test substance.

Experiment [4] concerns the target T3, Adenosine receptor A1 (Homo sapiens, UniProt P30542).
T3 sequence (P30542 whole entry): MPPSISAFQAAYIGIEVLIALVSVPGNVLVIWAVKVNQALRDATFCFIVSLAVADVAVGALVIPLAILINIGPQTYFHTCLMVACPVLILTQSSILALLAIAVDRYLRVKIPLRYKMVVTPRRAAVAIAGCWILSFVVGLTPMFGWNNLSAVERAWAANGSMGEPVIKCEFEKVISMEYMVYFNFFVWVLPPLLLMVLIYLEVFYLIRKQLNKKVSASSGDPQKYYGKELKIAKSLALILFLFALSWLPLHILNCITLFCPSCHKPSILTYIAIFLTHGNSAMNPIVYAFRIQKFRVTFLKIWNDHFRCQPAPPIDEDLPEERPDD
The experiment can be described thus: Inhibition of [3H]R-PIA binding to human Adenosine A1 receptor expressed in CHO cells. The experiment is classed as cell-based.

Experiment [5] concerns the target T4, Adenosine receptor A3 (Homo sapiens) (UniProt P0DMS8).
T4 sequence (whole entry): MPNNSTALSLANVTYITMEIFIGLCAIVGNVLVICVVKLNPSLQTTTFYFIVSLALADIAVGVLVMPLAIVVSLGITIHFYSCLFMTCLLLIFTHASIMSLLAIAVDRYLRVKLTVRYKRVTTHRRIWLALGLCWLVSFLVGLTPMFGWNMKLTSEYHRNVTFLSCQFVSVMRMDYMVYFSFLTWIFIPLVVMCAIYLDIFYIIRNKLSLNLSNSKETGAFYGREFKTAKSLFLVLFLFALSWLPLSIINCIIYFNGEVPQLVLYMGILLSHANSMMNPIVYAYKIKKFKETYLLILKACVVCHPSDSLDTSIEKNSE
The experiment is described as follows: Relative activation of human Adenosine A3 receptor expressed in CHO cells at 10 uM treatment compared to 10 uM Cl-IB-MECA. It counts as functional, cell-based.

Experiment [6] addresses T5, Adenosine receptor A3 (Homo sapiens, UniProt P0DMS8).
T5 sequence (P0DMS8 whole entry): T4 sequence (whole entry)
The experiment can be described thus: Inhibition of [125I]-AB-MECA binding to human Adenosine A3 receptor expressed in CHO cells. It counts as cell-based.

Experiment [7] deals with T6, Adenosine receptor A3 (Rattus norvegicus, UniProt P28647).
T6 sequence (P28647 whole entry): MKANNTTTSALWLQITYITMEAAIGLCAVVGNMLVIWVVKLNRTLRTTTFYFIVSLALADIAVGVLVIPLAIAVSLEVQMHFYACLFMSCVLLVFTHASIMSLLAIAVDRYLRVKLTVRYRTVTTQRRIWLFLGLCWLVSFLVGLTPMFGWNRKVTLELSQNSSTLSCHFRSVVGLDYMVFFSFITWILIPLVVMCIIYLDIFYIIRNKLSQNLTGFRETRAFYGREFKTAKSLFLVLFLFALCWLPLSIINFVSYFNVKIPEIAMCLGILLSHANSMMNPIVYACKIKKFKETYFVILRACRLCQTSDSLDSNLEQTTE
The experiment can be described thus: Inhibition of [125I]AB-MECA binding to rat Adenosine A3 receptor expressed in CHO cells. It counts as cell-based.

T1 sequence (P29274 whole entry): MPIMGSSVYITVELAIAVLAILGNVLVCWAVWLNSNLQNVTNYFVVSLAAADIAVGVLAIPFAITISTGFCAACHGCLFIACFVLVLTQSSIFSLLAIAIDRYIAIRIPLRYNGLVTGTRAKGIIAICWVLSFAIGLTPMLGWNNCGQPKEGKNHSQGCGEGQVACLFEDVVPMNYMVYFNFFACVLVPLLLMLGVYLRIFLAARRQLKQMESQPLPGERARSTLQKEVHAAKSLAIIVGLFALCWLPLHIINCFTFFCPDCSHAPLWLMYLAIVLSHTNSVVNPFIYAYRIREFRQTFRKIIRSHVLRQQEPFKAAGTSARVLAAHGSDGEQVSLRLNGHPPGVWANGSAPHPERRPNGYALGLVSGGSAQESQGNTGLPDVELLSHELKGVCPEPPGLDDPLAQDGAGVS

By Ki is commonly meant the dissociation constant of the complex between target and ligand, obtained from inhibition or displacement. In experiment [1], `CNC(=O)[C@]12C[C@@H]1[C@@H](n1cnc3c(NC4CC4c4ccccc4)nc(Cl)nc31)[C@H](O)[C@@H]2O` (some centres not stated) came in with an inhibition constant (Ki) of 4800 nM. The molecule further returned an Activation in experiment [2] of 48%.
Take `CNC(=O)[C@]12C[C@@H]1[C@@H](n1cnc3c(NC)nc(N)nc31)[C@H](O)[C@@H]2O`: the Displacement in experiment [3] turned out to be 17%.
On to `CNC(=O)[C@]12C[C@@H]1[C@@H](n1cnc3c(NCc4cc(OC)ccc4OC)nc(Cl)nc31)[C@H](O)[C@@H]2O`, for which the inhibition constant Ki in experiment [4] came to 1600 nM; in experiment [6], 1.4 nM. Also, the Activation in experiment [5] was 107%; in experiment [2], 0%. The molecule also displayed a Displacement in experiment [3] of 52%.
On to `OC[C@H]1O[C@@H](n2cnc3c(NC4CC4c4ccccc4)ncnc32)[C@H](O)[C@@H]1O` (some centres not stated), for which the values for the Ki in experiment [1] and in experiment [7] were 2500 nM and 400 nM, respectively. The Activation was 101% in experiment [5] and 26% in experiment [2].
For the molecule `OC[C@H]1O[C@@H](n2cnc3c(NCC(c4ccccc4)c4ccccc4)ncnc32)[C@H](O)[C@@H]1O`, the Activation in experiment [5] worked out at 0%; in experiment [2], 70%. This molecule registered an inhibitory constant (Ki) in experiment [7] of 540 nM.
As to `Cc1ccccc1CNc1ncnc2c1ncn2[C@@H]1O[C@H](CO)[C@@H](O)[C@H]1O`, the Activation in experiment [5] amounted to 100%. Also, in experiment [7], the affinity corresponds to a Ki of 38 nM.
`CNC(=O)[C@]12C[C@@H]1[C@@H](n1cnc3c(NCc4ccc(N)c(I)c4)nc(Cl)nc31)[C@H](O)[C@@H]2O` had an inhibition constant (Ki) in experiment [1] of 1100 nM.
In the case of `CNC(=O)[C@]12C[C@@H]1[C@@H](n1cnc3c(NCc4cc(Cl)ccc4Cl)nc(Cl)nc31)[C@H](O)[C@@H]2O`, affinity in experiment [1] was put at a Ki of 1300 nM. In addition, the Activation in experiment [2] came to 32%.
For `CNC(=O)[C@]12C[C@@H]1[C@@H](n1cnc3c(NCc4ccccc4C)nc(Cl)nc31)[C@H](O)[C@@H]2O`, in that order: 3800 nM and 24%.
For `CNC(=O)[C@]12C[C@@H]1[C@@H](n1cnc3c(NCc4cccc(C)c4)nc(Cl)nc31)[C@H](O)[C@@H]2O`, in experiment [1], the Ki was 3700 nM. The molecule also returned an Activation in experiment [2] of 46%.
Turning to `OC[C@@]12C[C@@H]1[C@@H](n1cnc3c(NCc4cccc(I)c4)nc(Cl)nc31)[C@H](O)[C@@H]2O`, the Ki was 65 nM in experiment [4], 1600 nM in experiment [1] and 1.9 nM in experiment [6]. The molecule also registered an Activation in experiment [5] of 3%.
The molecule `CNC(=O)[C@H]1O[C@@H](n2cnc3c(NCc4cccc(I)c4)ncnc32)[C@H](O)[C@@H]1O` showed an Activation in experiment [2] of 0%.
As to `CNC(=O)[C@@]12C[C@@H]1[C@@H](n1cnc3c(NCc4cccc(Cl)c4)nc(Cl)nc31)[C@H](O)[C@@H]2O`, the inhibition constant (Ki) in experiment [4] was 260 nM; in experiment [1] it was 2300 nM; in experiment [7], 1 nM. The same molecule had an Activation in experiment [2] of 38%.
`CNC(=O)[C@@]12C[C@@H]1[C@@H](n1cnc3c(NCc4cc(Cl)ccc4OC)nc(Cl)nc31)[C@H](O)[C@@H]2O` yielded a Ki in experiment [1] of 1200 nM. The same molecule registered an Activation in experiment [2] of 37%.
In experiment [5], `CNC(=O)[C@@]12C[C@@H]1[C@@H](n1cnc3c(NC)nc(Cl)nc31)[C@H](O)[C@@H]2O` registered an Activation of 104%. The Displacement in experiment [3] came to 6%.
In the case of `CNC(=O)[C@H]1O[C@@H](n2cnc3c(NCc4cccc(I)c4)nc(Cl)nc32)[C@H](O)[C@@H]1O`, in experiment [2], the Activation worked out at 0%.
In general, Inhibition refers to the percentage by which the read-out fell short of the control. High values mean a strong effect, low ones a weak effect. `CNC(=O)[C@]12C[C@@H]1[C@@H](n1cnc3c(NCc4cc(C#CCO)ccc4Cl)nc(Cl)nc31)[C@H](O)[C@@H]2O` gave an Inhibition in experiment [4] (cho) of 14%. The Activation in experiment [5] is 108%; in experiment [2] it was 6%. The Displacement in experiment [3] is 12%. Also, in experiment [6], the Ki came out at 217 nM.
Take `CNC(=O)[C@]12C[C@@H]1[C@@H](n1cnc3c(NCc4cccc(Cl)c4)nc(SC)nc31)[C@H](O)[C@@H]2O`: the Ki in experiment [4] was 610 nM; in experiment [6], 1.5 nM. In experiment [5], this molecule displayed an Activation of 100%. Also, the Displacement in experiment [3] is 52%.
For `OC[C@H]1O[C@@H](n2cnc3c(NCc4cccc(I)c4)ncnc32)[C@H](O)[C@@H]1O`, affinity in experiment [4] was put at a Ki of 7.4 nM. The Activation in experiment [5] was 46%; in experiment [2], 58%.
With `CNC(=O)[C@]12C[C@@H]1[C@@H](n1cnc3c(NCc4cc(I)ccc4OC)nc(Cl)nc31)[C@H](O)[C@@H]2O`, affinity in experiment [1] was put at a Ki of 430 nM. This molecule gave an Activation in experiment [2] of 46%.
`CNC(=O)[C@]12C[C@@H]1[C@@H](n1cnc3c(NCc4cc(I)ccc4Cl)nc(Cl)nc31)[C@H](O)[C@@H]2O` gave an inhibitory constant (Ki) in experiment [1] of 480 nM. For the same molecule, the Activation in experiment [2] is 58%.
In turn, `CNC(=O)[C@]12C[C@@H]1[C@@H](n1cnc3c(NCc4cccc(F)c4)nc(Cl)nc31)[C@H](O)[C@@H]2O` registered an inhibition constant Ki in experiment [1] of 5100 nM. In addition, in experiment [2], the Activation is 28%.
`CNC(=O)C12C[C@@H]1[C@@H](n1cnc3c(NCc4cccnc4)nc(Cl)nc31)[C@H](O)[C@@H]2O` (single isomer, unassigned): in experiment [3], the Displacement worked out at 33%. Further, the Activation in experiment [2] came out at 4%.
Molecule `CNC(=O)[C@]12C[C@@H]1[C@@H](n1cnc3c(NCc4cc(Cl)ccc4OCC(N)=O)nc(Cl)nc31)[C@H](O)[C@@H]2O` gave an inhibition constant (Ki) in experiment [1] of 800 nM.
For `CNC(=O)[C@@]12C[C@@H]1[C@@H](n1cnc3c(NCc4cccc(I)c4)ncnc31)[C@H](O)[C@@H]2O`, the Activation in experiment [5] was 100%.
In the case of `OC[C@@]12C[C@@H]1[C@@H](n1cnc3c(NCc4cccc(I)c4)ncnc31)[C@H](O)[C@@H]2O`, the Ki in experiment [4] is 35 nM; in experiment [1], 860 nM; in experiment [6], 9.2 nM. This molecule returned an Activation in experiment [5] of 13%.
In turn, `COc1ccc(Cl)cc1CNc1ncnc2c1ncn2[C@@H]1O[C@H](CO)[C@@H](O)[C@H]1O` came in with a Ki in experiment [1] of 400 nM. In experiment [2], this molecule registered an Activation of 57%.
For the molecule `CNC(=O)[C@]12C[C@@H]1[C@@H](n1cnc3c(NCc4cccc(Cl)c4)nc(I)nc31)[C@H](O)[C@@H]2O`, the Displacement in experiment [3] stood at 43%.
In turn, `CNC(=O)[C@@]12C[C@@H]1[C@@H](n1cnc3c(NCc4cccc(I)c4)nc(Cl)nc31)[C@H](O)[C@@H]2O` gave an Activation in experiment [5] of 100%.
Regarding `OC[C@H]1O[C@@H](n2cnc3c(NCc4cccc(Cl)c4)ncnc32)[C@H](O)[C@@H]1O`, in experiment [5], the Activation is 80%. The Ki in experiment [6] was 4.4 nM; in experiment [7] it was 35 nM.
Consider `OC[C@H]1O[C@@H](n2cnc3c(NCc4cccc(I)c4)nc(Cl)nc32)[C@H](O)[C@@H]1O`, for which, in experiment [4], the Ki was 17 nM. Besides, the Activation was 0% in experiment [5] and 16% in experiment [2].
Regarding `CNC(=O)[C@]12C[C@@H]1[C@@H](n1cnc3c(NCc4ccc(N)cc4)nc(Cl)nc31)[C@H](O)[C@@H]2O`, the Displacement in experiment [3] was found to be 28%. The molecule also registered an Activation in experiment [2] of 22%.
With `CNC(=O)[C@]12C[C@@H]1[C@@H](n1cnc3c(NCc4cccc(C#CCO)c4)nc(Cl)nc31)[C@H](O)[C@@H]2O`, the Displacement in experiment [3] was determined as 56%. The molecule also came in with an Activation in experiment [2] of 28%.
Consider `CNc1nc(N)nc2c1ncn2[C@@H]1O[C@H](CO)[C@@H](O)[C@H]1O`, for which the figures for the Activation in experiment [5] and in experiment [2] were 98% and 11%, respectively. This molecule also registered a Displacement in experiment [3] of 15%. In addition, the Ki in experiment [7] was > 10000 nM.
As to `OC[C@H]1O[C@@H](n2cnc3c(NCc4cccnc4)ncnc32)[C@H](O)[C@@H]1O`, the inhibitory constant (Ki) in experiment [4] turned out to be 42 nM; in experiment [1] it was 2300 nM; in experiment [6], 4.5 nM; in experiment [7], 290 nM. This molecule also displayed an Activation in experiment [5] of 100%.
